The list is not random: actives were taken first. Their share in the collection is about 1%.
p-CIP stab down – p/CIP-EGFP fusion destabilizers, primary screen, fluorescence, F442A cells; Q05BA5; 16 h; decrease of EGFP signal, % at 10 µM; 0.01% of 290,000 active; AID 1984, 2009;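 active = EGFP signal decrease of at least 30% at 10 µM or well 3 SD below plate mean, unless failing retest; inactive = the rest, including hits failing retest or dose response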
Lipid droplet – inhibitors of hepatocyte lipid droplet formation, primary screen, imaging, high-throughput imaging, BODIPY stain | inhibition, % at 6.5 µM | 0.4% of 240,000 active | AML12 mouse hepatocytes, oleate lipid droplets;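 active = lipid droplet intensity inhibited by at least 50%, with more than 500 cells counted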
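Material: mouse AML12 hepatocyte cell line, fixed after treatment; Timing: compound with oleate, overnight; Technique: high-content imaging of BODIPY-stained droplets and DAPI nuclei; Probe or stimulus: oleate, 100 µM final; Dosing: compound at 6.5 µM only.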
Arrestin-AP2 inh – inhibitors of beta-arrestin/AP2 binding, primary screen, biochemical, GPCR trafficking, flow cytometry; beta-arrestin 1 C-terminal peptide binding to AP2 beta2-adaptin appendage (human); FITC-arrestin peptide / GST-AP2 beads; AP2 beta2 appendage carries R879A mutation; inhibition, % at 10 µM; 0.31% of 340,000 active; AID 504490, 2011;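 active = inhibition above a set limit, near 3 SD of compounds lacking own fluorescence, cut at about 54% in these data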;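 note: plate controls were DMSO wells for no effect and 5 µM unlabelled arrestin peptide for full effect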
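System: GST-AP2 R879A glutathione beads. Medium: PBS with 0.05% Tween 20 and 0.1% BSA. Also added: FITC-arrestin peptide, 50 nM. Incubation: 12 min plus 1 h, RT. Measured by: high-throughput flow cytometry of beads, ex 488, em 535 nm. Evaluation: percent drop in bead-associated FITC signal.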
Fh CTSL1 inh – Fasciola hepatica cathepsin L1 inhibitors, primary screen, counter-screen for PFM18AAP inhibitor project, biochemical, QFRET, fluorogenic peptide substrate. 0.49% of 300,000 active. recombinant F. hepatica cathepsin L1, Z-Leu-Arg-MCA fluorescence. inhibition, % at 5.96 µM. AID 1906, 2009;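 active = inhibition above the mean of all tested compounds plus 3 SD, set per screening campaign, cut at about 17% in these data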;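 note: 0% = plate median of test compound wells and 100% = 1 µM Z-Phe-Ala-diazomethylketone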
Numbers without * were called inactive; . = not tested or not shown.

SMILES	p-CIP stab down	Lipid droplet	Arrestin-AP2 inh	Fh CTSL1 inh
Cc1ccc(-c2cc(NC(=O)CCl)n(-c3ccccc3)n2)cc1	-12	11	4	75*
COc1ccc(NC(=O)CSc2nc3ccccc3nc2N2CCCC2)cc1	-3	50*	8	1
Cc1ccccc1CS(=O)(=O)c1nnc([C@H](Cc2ccccc2)NC(=O)OC(C)(C)C)o1	-4	.	7	29*
CCNC(=O)C1CCCN1C(=O)C(CCCN=C(N)N)NC(=O)C(CC(C)C)NC(=O)C(Cc1cn(Cc2ccccc2)cn1)NC(=O)C(Cc1ccc(O)cc1)NC(=O)C(CO)NC(=O)C(Cc1c[nH]c2ccccc12)NC(=O)C(Cc1cnc[nH]1)NC(=O)C1CCC(=O)N1 (stereo not drawn)	22	4	.	40*
CC(/C=C/C=C/c1ccccc1)=N\NC(=O)c1cccnc1	8	-4	41	22*
O=C(Nc1ccc2nc(-c3cccs3)[nH]c2c1)c1cccs1	-12	37	-8	17*
Cc1ccc(C(=O)CC2(O)C(=O)N(Cc3ccccc3)c3ccccc32)o1 (stereo not drawn)	-2	-10	4	-2
CC(C)CC(C(=O)OCC(=O)Nc1cccc(Cl)c1)N1C(=O)C2CC=CCC2C1=O (stereo not drawn)	1	-1	6	22*
CC(=O)Nc1ccc(NC(=O)CC2SC(=O)N(CC(=O)c3ccccc3)C2=O)cc1 (stereo not drawn)	-21	-10	-1	96*
COc1cc(/C=N/NC(=O)c2cccnc2)ccc1OCC(=O)N1CCOCC1	-5	6	-5	3
CCOC(=O)C1=C(COC(=O)CNC(=O)c2ccc(C)cc2)NC(=O)NC1C (stereo not drawn)	-1	-4	-9	-11
COc1ccc(Br)cc1/C=C/C(=O)Nc1ccc2ccccc2c1	-12	52*	14	0
Cc1ccc2nc(-c3ccccc3)cc(C(=O)N3CC(C)OC(C)C3)c2c1 (stereo not drawn)	.	.	-7	4
CC(C)C[C@H](NC(=O)N1CC(=O)Nc2ccccc21)C(=O)N[C@H](Cc1c[nH]c2ccccc12)C(=O)O	-10	.	10	38*
C/C(CC1CC(C)(C)OC1=O)=N\NC(N)=S (stereo not drawn)	-1	11	5	15
N#C/C(=C/c1cn(-c2ccccc2)nc1-c1cccc(S(=O)(=O)N2CCCC2)c1)C(=O)NCc1ccco1	-14	-18	1	1
O=C1C=C(N2CCOCC2)c2ccccc2C1=O	-26	-9	2	112*
O=C1C(Cl)=C(N2CCOCC2)C(=O)N1c1ccc(Br)cc1	0	-2	12	35*
CCCNC(=O)COC(=O)c1cc(C)nc2ccccc12	-3	-8	12	-3
O=C(CSc1nnc(-c2cnccn2)n1Cc1ccco1)c1ccc2ccccc2c1	47*	.	11	4
COc1ccc(/C=C2\SC(=O)N(CC(=O)Nc3ccc(F)cc3)C2=O)cc1O	5	-14	-5	-2
CCOC(=O)Nc1cccc(OCC(=O)Nc2ccccc2OCC)c1	3	16	-3	30*
S=C(N/N=C/c1ccc(Cl)cc1)N1CCOCC1	6	2	0	19*
COc1ccc(NC(=O)c2cccnc2NCCc2ccccc2)cc1	12	1	33	44*
O=C(/C=C/Nc1cccc(C(F)(F)F)c1)C(F)(F)F	-5	.	1	-1
SMILES	p-CIP stab down	Lipid droplet	Arrestin-AP2 inh	Fh CTSL1 inh
CCOC(=O)C(C(=O)OCC)N(C#N)c1nc(C)cc(C)n1	-12	-6	-2	21*
Nc1cc2nsnc2cc1Br	-10	.	43	114*
Cc1ccc(CNC(=O)C2CC(=O)N(C3CCCC3)C2)cc1 (stereo not drawn)	.	.	21	.
CCN1C(Nc2ccccc2)=NC[C@@H]1CC(C)C	-7	15	2	1
COc1ccc(Br)cc1/C=C/C(=O)Nc1ccc(C)cc1	-2	-2	-2	3
COc1cccc(/C=C2/SC(=O)N(CC(=O)N3CCc4ccccc4C3)C2=O)c1OCC(=O)O	-5	-2	-4	3
Cc1ccc2oc(=O)c3cc(C(=O)NCCCN4C(C)CCCC4C)sc3c2c1 (stereo not drawn)	10	0	-5	17*
CC(=O)OCN(C#N)c1nc(N(C)C)nc(N(C)C)n1	-20	.	5	-23
O=C1CSC(c2cccc([N+](=O)[O-])c2)N1c1c(F)cccc1F (stereo not drawn)	2	-14	46	20*
Cc1ccc(C2=N/C(=C\c3c(C)nn(-c4ccccc4)c3N3CCCC3)C(=O)O2)cc1	-13	7	-2	55*
COc1ccc([N+](=O)[O-])cc1NC(=O)c1ccc(Br)s1	1	12	16	18*
COc1ccc(-c2[nH]ncc2CN(C)CCc2c(C)n[nH]c2C)c(F)c1	-6	-5	13	-1
COC(=O)[C@@H](NC(=O)/C=C/c1ccc(OC)cc1)C(C)C	8	6	5	2
Cc1ccc(NC(=O)CSc2nnc([C@H](C)NC(=O)OC(C)(C)C)o2)c(C)c1	6	22	20	4
CN(C(=O)c1cc2c(=O)n3ccccc3nc2n1C)C1CCCCC1	-11	-11	0	18*
Cc1ccc(N(CC(=O)N2CCN(C3CCCCC3)CC2)S(=O)(=O)c2cccnc2)cc1	-22	.	0	18*
CC(NC(=O)C12CC3CC(CC(O)(C3)C1)C2)c1ccccc1 (stereo not drawn)	14	-6	0	-3
CCOC(=O)CC(=O)CSc1nnc2sc3ccccc3n12	-11	.	-2	41*
OCCOCCn1c(C(CO)Nc2nc(-c3ccccc3Br)cs2)nc2ccccc21 (stereo not drawn)	.	.	18	21*
CS(=O)Cc1cc(Oc2ccccc2)nc(-c2ccncc2)n1 (stereo not drawn)	6	-4	40	4
CN(Cc1nccs1)C(=O)c1ccc(OC2CCN(CCc3ccccc3)CC2)cc1	1	-1	-8	0
O=C(CCl)Nc1ccc(Oc2cnc3ccccc3n2)cc1	-15	.	5	23*
COc1ccc(C(C(=O)NC2CCCCC2)N(C(=O)CCl)c2ccc(Cl)cc2)cc1 (stereo not drawn)	3	-17	0	3
COc1cc(/C(C)=N\NC(N)=S)cc(OC)c1OC	1	-1	1	18*
O=C(Nc1nnc(Cc2ccccc2)s1)c1cccs1	8	.	3	6
CCOc1ccccc1Nc1nnc(SCC(=O)NC(=O)c2cccn2C)s1	0	-1	-2	1
Cc1cc2c(cc1C)N(C(=O)CSC1=NCCS1)C(C)(C)c1ssc(=S)c1-2	-11	67*	-1	-1
CC(C)c1onc(C(=O)NCc2ccccc2)c1[N+](=O)[O-]	-18	0	10	18*

Screens (PubChem BioAssay)
